Test results: ChEMBL document CHEMBL5107978, “Identification of ligand linkage vectors for the development of p300/CBP degraders” (RSC Med Chem, 2022)
Calls of active or inactive are those of the source. No cut-off for these calls is given here.

Tests used:
MM1.S = assay: Antiproliferative activity against human MM1.S cells assessed as reduction in cell proliferation incubated for 72 hrs by MTS assay; assay type: functional, cell-based
Summary of the method: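 MM1.S cells seeded at 2 × 10^5 cells/well, exposed 72 h in triplicate across 12.5–500 nM. Proliferation read by MTS dye absorbance. EC50 fitted with an [inhibitor] vs. normalized response model; uncertainty given as standard error.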

[1] = molecular target: T1, CREB-binding protein/Histone acetyltransferase p300 (Homo sapiens) (UniProt Q09472+Q92793); assay: Protac activity at p300/CBP degradation in human MM1.S cells assessed as amount p300 remaining at 10 uM incubated for 24 hrs by pulldown-based Western blot analysis; assay type: cell-based
Summary of the method: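 MM1.S cells at 2 × 10^6 cells/well in RPMI 1640, pre-incubated 24 h at 37 °C, 5% CO2, then exposed 24 h at 1, 5 or 10 µM. RIPA lysates run on 3–8% tris-acetate SDS gels and probed for p300 and β-actin. Band intensity expressed relative to the lane's DMSO vehicle and β-actin loading control.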

[2] = molecular target: T1, CREB-binding protein/Histone acetyltransferase p300 (Homo sapiens); assay: Binding affinity to p300/CBP in human OPM-2 cell lysate assessed as p300 pull down and measured after 12 hrs by pulldown-based Western blot analysis; assay type: subcellular
Summary of the method: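 Biotinylated ligands coupled to streptavidin magnetic beads for 3 h at room temperature in 50 mM Tris pH 7.5, 300 mM NaCl, 0.05% NP40. Beads then incubated with OPM2 cell lysate overnight at 4°C, washed in binding buffer, boiled off in SDS loading buffer. Bound p300 detected by SDS-PAGE and anti-p300 immunoblot.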

T1 sequence (Q09472 whole entry, looked up): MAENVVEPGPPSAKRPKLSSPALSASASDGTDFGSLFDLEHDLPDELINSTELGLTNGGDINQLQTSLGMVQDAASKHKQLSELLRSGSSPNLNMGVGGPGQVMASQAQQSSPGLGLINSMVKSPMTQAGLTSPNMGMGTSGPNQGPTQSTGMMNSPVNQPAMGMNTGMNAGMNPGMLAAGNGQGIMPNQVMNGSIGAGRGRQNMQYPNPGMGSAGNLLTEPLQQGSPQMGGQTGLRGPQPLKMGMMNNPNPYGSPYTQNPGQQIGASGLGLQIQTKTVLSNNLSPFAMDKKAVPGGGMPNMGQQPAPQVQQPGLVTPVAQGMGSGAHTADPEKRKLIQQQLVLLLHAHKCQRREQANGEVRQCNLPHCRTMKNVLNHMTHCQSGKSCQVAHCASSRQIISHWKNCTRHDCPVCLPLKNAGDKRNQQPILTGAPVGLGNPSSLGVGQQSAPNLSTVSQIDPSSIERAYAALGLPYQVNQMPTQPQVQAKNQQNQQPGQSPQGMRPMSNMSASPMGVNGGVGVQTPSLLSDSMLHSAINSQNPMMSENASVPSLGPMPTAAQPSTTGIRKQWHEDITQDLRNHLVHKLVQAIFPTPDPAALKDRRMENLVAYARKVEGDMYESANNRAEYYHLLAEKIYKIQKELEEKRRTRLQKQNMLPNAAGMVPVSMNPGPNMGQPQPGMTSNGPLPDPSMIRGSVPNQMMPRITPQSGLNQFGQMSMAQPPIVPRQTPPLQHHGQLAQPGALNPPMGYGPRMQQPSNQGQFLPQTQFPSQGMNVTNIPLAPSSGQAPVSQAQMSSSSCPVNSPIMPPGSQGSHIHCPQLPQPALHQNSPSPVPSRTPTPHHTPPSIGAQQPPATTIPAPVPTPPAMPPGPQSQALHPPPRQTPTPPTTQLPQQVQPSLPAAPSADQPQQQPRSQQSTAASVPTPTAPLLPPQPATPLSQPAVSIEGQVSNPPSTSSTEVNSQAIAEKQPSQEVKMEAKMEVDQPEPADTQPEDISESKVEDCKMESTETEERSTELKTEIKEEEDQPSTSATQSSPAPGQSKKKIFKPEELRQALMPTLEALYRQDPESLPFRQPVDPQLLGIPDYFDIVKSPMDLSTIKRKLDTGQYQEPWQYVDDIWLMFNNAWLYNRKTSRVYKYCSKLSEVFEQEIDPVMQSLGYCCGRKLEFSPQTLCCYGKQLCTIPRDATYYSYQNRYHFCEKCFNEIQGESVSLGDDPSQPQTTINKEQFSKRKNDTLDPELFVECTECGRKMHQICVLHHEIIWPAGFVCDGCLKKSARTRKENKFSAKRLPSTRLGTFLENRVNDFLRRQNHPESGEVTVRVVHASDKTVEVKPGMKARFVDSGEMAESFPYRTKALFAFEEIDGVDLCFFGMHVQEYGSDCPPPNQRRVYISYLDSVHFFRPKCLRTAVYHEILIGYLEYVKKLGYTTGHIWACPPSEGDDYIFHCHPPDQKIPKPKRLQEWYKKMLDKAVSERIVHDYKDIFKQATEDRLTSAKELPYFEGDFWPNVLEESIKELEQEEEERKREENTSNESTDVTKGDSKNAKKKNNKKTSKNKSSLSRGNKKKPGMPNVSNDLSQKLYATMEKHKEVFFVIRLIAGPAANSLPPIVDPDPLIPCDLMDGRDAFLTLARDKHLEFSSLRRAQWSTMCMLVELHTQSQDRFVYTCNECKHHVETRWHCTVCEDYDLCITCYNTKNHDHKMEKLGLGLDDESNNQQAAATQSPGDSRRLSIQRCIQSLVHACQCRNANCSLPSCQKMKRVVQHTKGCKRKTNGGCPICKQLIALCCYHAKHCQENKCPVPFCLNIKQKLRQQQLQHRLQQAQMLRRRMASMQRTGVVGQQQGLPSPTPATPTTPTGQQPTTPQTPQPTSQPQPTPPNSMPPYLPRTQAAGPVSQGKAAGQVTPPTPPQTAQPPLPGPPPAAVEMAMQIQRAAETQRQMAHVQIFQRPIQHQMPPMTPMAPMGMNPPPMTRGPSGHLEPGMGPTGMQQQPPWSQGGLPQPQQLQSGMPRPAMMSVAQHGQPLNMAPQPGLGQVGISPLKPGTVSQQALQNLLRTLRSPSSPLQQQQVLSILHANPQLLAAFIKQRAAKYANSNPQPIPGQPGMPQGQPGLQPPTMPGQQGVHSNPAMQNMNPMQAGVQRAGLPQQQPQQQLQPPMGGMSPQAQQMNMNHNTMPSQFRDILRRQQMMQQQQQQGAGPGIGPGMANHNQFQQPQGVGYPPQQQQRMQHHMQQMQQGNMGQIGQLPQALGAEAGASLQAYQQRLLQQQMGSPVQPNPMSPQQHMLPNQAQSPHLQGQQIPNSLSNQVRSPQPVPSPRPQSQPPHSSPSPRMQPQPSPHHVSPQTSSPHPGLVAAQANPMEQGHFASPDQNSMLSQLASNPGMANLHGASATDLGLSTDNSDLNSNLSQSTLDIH
T1 sequence (Q92793 whole entry, looked up): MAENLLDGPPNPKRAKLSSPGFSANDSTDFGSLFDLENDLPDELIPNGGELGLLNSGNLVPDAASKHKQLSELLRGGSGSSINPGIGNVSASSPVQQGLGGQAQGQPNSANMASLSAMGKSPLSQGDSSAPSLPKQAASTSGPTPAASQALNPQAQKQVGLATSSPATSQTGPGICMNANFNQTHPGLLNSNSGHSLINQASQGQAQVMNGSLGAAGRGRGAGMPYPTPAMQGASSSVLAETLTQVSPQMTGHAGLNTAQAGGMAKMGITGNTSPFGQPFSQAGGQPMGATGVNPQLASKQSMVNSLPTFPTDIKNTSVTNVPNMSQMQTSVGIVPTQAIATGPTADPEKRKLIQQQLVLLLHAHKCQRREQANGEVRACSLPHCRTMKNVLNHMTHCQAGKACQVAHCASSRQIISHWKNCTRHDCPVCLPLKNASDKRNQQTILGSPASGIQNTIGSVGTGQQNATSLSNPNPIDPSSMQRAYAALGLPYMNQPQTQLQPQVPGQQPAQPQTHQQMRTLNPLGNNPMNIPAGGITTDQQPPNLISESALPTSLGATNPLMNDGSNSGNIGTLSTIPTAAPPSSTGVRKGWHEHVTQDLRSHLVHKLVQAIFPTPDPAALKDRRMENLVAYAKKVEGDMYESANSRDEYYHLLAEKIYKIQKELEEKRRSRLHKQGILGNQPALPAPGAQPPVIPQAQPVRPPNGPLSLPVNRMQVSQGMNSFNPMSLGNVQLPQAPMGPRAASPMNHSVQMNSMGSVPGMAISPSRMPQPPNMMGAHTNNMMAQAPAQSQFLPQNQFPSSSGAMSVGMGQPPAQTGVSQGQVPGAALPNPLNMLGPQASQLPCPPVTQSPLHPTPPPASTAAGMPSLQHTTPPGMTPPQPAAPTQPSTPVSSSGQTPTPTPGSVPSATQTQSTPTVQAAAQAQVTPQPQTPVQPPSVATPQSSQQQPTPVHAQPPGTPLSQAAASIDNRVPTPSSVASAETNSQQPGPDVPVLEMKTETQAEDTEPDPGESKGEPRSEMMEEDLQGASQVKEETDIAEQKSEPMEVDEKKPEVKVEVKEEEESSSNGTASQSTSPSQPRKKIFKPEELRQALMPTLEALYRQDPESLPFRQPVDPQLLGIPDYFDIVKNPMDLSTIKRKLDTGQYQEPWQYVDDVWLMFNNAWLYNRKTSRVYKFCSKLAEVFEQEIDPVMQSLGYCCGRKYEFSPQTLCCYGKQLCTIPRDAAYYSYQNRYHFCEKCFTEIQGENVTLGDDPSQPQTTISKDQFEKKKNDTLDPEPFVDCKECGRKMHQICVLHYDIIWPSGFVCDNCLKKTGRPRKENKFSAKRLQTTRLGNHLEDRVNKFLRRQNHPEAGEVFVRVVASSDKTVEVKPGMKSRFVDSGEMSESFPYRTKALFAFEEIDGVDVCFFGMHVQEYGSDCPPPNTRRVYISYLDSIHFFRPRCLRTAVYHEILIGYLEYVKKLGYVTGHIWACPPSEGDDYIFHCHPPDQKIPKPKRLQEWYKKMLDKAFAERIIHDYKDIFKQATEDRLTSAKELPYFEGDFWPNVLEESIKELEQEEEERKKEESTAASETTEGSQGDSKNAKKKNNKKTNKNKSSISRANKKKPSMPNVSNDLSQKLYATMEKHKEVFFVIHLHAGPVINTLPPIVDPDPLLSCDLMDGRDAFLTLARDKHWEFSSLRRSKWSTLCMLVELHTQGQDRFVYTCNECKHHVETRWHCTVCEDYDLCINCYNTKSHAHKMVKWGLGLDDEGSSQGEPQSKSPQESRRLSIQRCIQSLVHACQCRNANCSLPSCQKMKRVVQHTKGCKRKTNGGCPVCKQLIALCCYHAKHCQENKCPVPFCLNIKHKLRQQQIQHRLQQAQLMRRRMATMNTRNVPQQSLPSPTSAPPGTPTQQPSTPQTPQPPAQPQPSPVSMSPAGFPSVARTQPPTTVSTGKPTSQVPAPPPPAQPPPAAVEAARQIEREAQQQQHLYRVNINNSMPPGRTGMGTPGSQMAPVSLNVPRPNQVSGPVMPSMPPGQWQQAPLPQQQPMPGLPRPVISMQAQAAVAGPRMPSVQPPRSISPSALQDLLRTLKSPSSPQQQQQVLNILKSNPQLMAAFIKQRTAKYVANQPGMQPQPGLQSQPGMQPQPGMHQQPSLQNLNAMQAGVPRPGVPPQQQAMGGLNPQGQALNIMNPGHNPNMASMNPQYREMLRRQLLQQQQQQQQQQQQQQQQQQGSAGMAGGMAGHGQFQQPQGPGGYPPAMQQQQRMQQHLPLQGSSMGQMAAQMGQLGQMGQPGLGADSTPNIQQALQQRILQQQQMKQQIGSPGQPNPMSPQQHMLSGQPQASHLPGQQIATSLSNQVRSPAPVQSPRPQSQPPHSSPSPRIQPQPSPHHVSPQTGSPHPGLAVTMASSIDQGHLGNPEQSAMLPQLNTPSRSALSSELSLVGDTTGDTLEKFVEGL

| SMILES | EC50 (MM1.S) [nM] | Activity [1] [%] | Activity [2] |
| --- | --- | --- | --- |
| C[C@H](N(Cc1ccc(F)cc1)C(=O)CN1C(=O)O[C@@]2(CCc3cc(NC(=O)NCCOCCOCCNc4cccc5c4C(=O)N(C4CCC(=O)NC4=O)C5=O)ccc32)C1=O)C(F)(F)F (stereo partly drawn) | 294 | 49 | – |
| C[C@H](N(Cc1ccc(F)cc1)C(=O)CN1C(=O)O[C@@]2(CCc3cc(NC(=O)NCCOCCOCCOCCNc4cccc5c4C(=O)N(C4CCC(=O)NC4=O)C5=O)ccc32)C1=O)C(F)(F)F (stereo partly drawn) | – | 18 | – |
| C[C@H](N(Cc1ccc(F)cc1)C(=O)CN1C(=O)O[C@@]2(CCc3cc(NC(=O)NCCOCCOCCOCCOCCNc4cccc5c4C(=O)N(C4CCC(=O)NC4=O)C5=O)ccc32)C1=O)C(F)(F)F (stereo partly drawn) | 422 | 9 | – |

The next lines start with the values.

| EC50 (MM1.S) [nM] | Activity [1] [%] | Activity [2] | SMILES |
| --- | --- | --- | --- |
| – | 42 | – | C[C@H](N(Cc1ccc(F)cc1)C(=O)CN1C(=O)O[C@@]2(CCc3cc(NC(=O)NCCCCNc4cccc5c4C(=O)N(C4CCC(=O)NC4=O)C5=O)ccc32)C1=O)C(F)(F)F (stereo partly drawn) |
| 139 | – | Active | CNC(=O)Nc1ccc2c(c1)CC[C@@]21OC(=O)N(CC(=O)N(Cc2ccc(F)cc2)[C@@H](C)C(F)(F)F)C1=O [A-485] |
